Assay results reported in ChEMBL document CHEMBL1152253, “Inhibition of the CRM1-mediated nucleocytoplasmic transport by N-azolylacrylates: structure-activity relationship and mechanism of action” (Bioorg Med Chem, 2008).
≈ marks a conversion by molar mass, not a printed value. Calls of active or inactive are those of the source. The calls are words filed in the database; no cut-off is given here.

Experiments:
[1] = molecular target: Exportin-1 (Homo sapiens) (UniProt O14980); assay: Inhibition of CRM1-mediated nucleocytoplasmic transport of RevM5 mutant in HEK293 cells assessed as RevM5-GFP nuclear localization at 2 ug/ml after 2 hrs by fluorescence microscopy; type: cell-based
Exportin-1 (Homo sapiens), sequence (O14980 whole entry): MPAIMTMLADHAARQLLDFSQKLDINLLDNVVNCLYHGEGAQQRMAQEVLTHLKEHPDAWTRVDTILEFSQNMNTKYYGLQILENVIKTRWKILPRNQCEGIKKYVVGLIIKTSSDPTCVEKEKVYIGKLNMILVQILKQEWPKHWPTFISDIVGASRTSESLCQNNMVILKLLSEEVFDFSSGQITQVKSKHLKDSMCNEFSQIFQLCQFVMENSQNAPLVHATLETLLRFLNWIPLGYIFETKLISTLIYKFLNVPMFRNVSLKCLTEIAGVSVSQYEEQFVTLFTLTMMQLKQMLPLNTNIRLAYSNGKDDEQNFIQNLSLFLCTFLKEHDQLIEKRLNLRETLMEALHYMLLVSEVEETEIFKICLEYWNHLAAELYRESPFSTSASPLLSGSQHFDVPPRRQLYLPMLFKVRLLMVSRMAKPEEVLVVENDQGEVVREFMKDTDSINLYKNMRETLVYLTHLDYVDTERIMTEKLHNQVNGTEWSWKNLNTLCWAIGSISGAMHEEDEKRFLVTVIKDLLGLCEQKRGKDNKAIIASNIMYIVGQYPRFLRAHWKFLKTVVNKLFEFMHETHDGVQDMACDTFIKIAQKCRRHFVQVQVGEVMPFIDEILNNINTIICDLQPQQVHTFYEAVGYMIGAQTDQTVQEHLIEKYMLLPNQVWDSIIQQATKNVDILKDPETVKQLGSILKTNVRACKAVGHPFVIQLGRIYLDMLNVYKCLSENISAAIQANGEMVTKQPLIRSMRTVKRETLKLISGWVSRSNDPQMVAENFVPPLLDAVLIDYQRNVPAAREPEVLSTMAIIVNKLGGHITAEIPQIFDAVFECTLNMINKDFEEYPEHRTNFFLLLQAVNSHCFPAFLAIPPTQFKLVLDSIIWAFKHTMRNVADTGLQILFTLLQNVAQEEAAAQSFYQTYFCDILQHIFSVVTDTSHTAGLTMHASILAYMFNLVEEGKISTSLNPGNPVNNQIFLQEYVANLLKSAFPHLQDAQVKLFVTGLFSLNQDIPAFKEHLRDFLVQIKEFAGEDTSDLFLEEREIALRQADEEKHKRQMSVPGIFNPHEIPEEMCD
Outline: (§1)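 HEK 293T cells in 96-well trays were transfected with pRevM5-GFP by calcium phosphate, and compound was added one day later. RevM5-GFP distribution was scored by fluorescence microscopy 2 h after addition. Mainly nuclear localization was scored positive; cytoplasmic localization was scored negative.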

[2] = molecular target: Exportin-1 (Homo sapiens) (UniProt O14980); assay: Inhibition of CRM1-mediated nucleocytoplasmic transport of RevM5 mutant in HEK293 cells assessed as RevM5-GFP nuclear localization at 10 ug/ml after 2 hrs by fluorescence microscopy; type: cell-based; outline: as §1
[3] = molecular target: Exportin-1 (Homo sapiens) (UniProt O14980); assay: Inhibition of CRM1-mediated nucleocytoplasmic transport of RevM5 mutant in HEK293 cells assessed as RevM5-GFP nuclear localization at 0.4 ug/ml after 2 hrs by fluorescence microscopy; type: cell-based; outline: as §1
[4] = molecular target: Exportin-1 (Homo sapiens) (UniProt O14980); assay: Inhibition of CRM1-mediated nucleocytoplasmic transport of RevM5 mutant in HEK293 cells assessed as RevM5-GFP nuclear localization at 0.08 ug/ml after 2 hrs by fluorescence microscopy; type: cell-based; outline: as §1
HeLa [5] = assay: Inhibition of Rev-BFP/CRM1Cys528Ser-EYFP mutant interaction in human HeLa cells assessed as Rev-BFP/CRM1Cys528Ser-EYFP nuclear colocalization at 25 nM after 2 hrs by fluorescence microscopy; type: cell-based
Outline: (§2)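 HeLa cells were co-transfected with Rev-BFP and CRM1-EYFP constructs (wild type or Cys528 mutant). One day later cells were PBS-washed and treated with compound in complete DMEM. Live cells were imaged by confocal microscopy at 30, 120 and 180 min and at 24 h. BFP was excited by a multiphoton laser at 760 nm, with emission collected at 390–480 nm. Read-out was Rev-dependent nucleolar co-localization of CRM1-EYFP.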

HeLa [6] = assay: Inhibition of Rev-BFP/CRM1-EYFP interaction in human HeLa cells assessed as Rev-BFP/CRM1-EYFP nuclear colocalization by fluorescence microscopy; type: cell-based; outline: as §2
[7] = test system: Human immunodeficiency virus 1; assay: Antiviral activity against HIV1 NL4-3 infected in HEK293T cells assessed as inhibition of virion-associated p24 antigen production after 24 hrs by ELISA; type: functional, organism-based
Outline: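 HEK 293T cells in DMEM with 10% heat-inactivated FCS were transfected with the HIV-1 molecular clone NL4-3 by calcium phosphate. Compounds were added at a range of concentrations. Virus-associated p24 antigen in the supernatant was measured by ELISA 24 h after compound addition.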

[8] = test system: Human immunodeficiency virus 1; assay: Antiviral activity against HIV1 3B infected in human OM10.1 cells assessed as inhibition of TNF-alpha-induced viral p24 production at 5 ug/mL after 48 hrs by ELISA; type: functional; set-up: scale not given: the % may be the effect or the level left
Outline: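 OM10.1 cells chronically infected with HIV-1(IIIB), grown in RPMI 1640 with 10% FCS, were washed twice to remove cell-free virus and seeded at 120,000 cells/well with compound. Cultures were stimulated with 1 ng/ml TNF-α and incubated 48 h at 37 °C. Supernatant p24 was measured by ELISA.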

[9] = Cytotoxicity against HIV1 3B infected human OM10.1 cells at 20 ug/mL after 48 hrs by MTT assay; type: cell-based
Outline: (§3)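 Cytotoxicity was read by MTT viability staining on the same TNF-α-stimulated (1 ng/ml), twice-washed HIV-1(IIIB) chronically infected OM10.1 cultures (120,000 cells/well). Compound was present throughout the 48 h incubation at 37 °C.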

[10] = Cytotoxicity against HIV1 3B infected human OM10.1 cells at 10 ug/mL after 48 hrs by MTT assay; type: cell-based; outline: as §3

Row | Compound | Activity [1] | Activity [2] | Activity [3] | Activity [4] | further results
1 | CCOC(=O)/C=C\n1ncnn1 | inactive | inactive | inactive | inactive | 
2 | CCOC(=O)/C=C\n1nnc(-c2cccc(F)c2)n1 | Active | Active |  | inactive | 
3 | Fc1cccc(-c2nnn[nH]2)c1 | inactive | inactive | inactive | inactive | 
4 | CCOC(=O)/C=C/n1nnc(-c2ccccc2Cl)n1 | inactive | Active | inactive | inactive | 
5 | CCOC(=O)/C=C/n1ccnc1-c1ccccc1 | inactive | inactive | inactive | inactive | 
6 | Clc1ccccc1-c1nnn[nH]1 | inactive | inactive | inactive | inactive | 
7 | CCOC(=O)/C=C\n1ccc(-c2ccccc2)n1 | inactive | inactive | inactive | inactive | 
8 | CCOC(=O)/C=C\n1nnnc1-c1ccccc1Cl | inactive |  | inactive | inactive | 
9 | CCOC(=O)/C=C/n1nnc(-c2ccccc2)n1 |  |  | inactive | inactive | 
10 | CCOC(=O)/C=C\n1nnc(-c2cc(Cl)ccc2N)n1 | Active | Active | Active | inactive | 
11 | CCOC(=O)/C=C/n1cnc(-c2ccccc2N)n1 | inactive | inactive | inactive | inactive | 
12 | CCOC(=O)/C=C\n1nnc(-c2ccccc2)n1 | inactive | Active | inactive | inactive | 
13 | CCOC(=O)/C=C/n1nnc(-c2cccc(F)c2)n1 | inactive | Active | inactive | inactive | 
14 | CCOC(=O)/C=C/n1cnc(-c2ccccc2)c1 | inactive |  | inactive | inactive | 
15 | CCOC(=O)/C=C\n1nnc(-c2cccc(I)c2)n1 | Active | Active |  | inactive | 
16 | CCC(=C/[C@H](C)C/C=C/C(C)=C/[C@@H](C)C(=O)[C@@H](C)[C@H](O)[C@@H](C)C/C(C)=C/C(=O)O)/C=C/[C@@H]1OC(=O)C=C[C@@H]1C |  |  |  |  | Activity (HeLa [5]): inactive; Activity (HeLa [6]): inactive
17 | Ic1cccc(-c2nnn[nH]2)c1 | inactive | inactive | inactive | inactive | 
18 | CCOC(=O)/C=C/n1nnc(-c2cc(Cl)ccc2N)n1 | Active | Active | inactive | inactive | 
19 | CCOC(=O)/C=C\n1nnnc1-c1cccc(F)c1 | inactive | inactive | inactive | inactive | 
20 | CCOC(=O)/C=C\n1nnc(-c2ccccc2Cl)n1 | Active | Active |  | inactive | 
21 | Nc1cc(Cl)ccc1-c1nnn[nH]1 | inactive | inactive | inactive | inactive | 
22 | Cc1ccnc2c1NC(=O)c1cccnc1N2C1CC1 |  |  |  |  | Activity ([7]; HEK-293T): inactive
23 | c1ccc(-c2nnn[nH]2)cc1 | inactive | inactive | inactive | inactive | 

Row | Compound | Activity [1] | Activity [2] | Activity [3] | Activity [4] | further results
24 | CCOC(=O)/C=C\n1nnnc1-c1cccc(I)c1 | inactive | inactive | inactive | inactive | 
25 | CCOC(=O)/C=C\n1cnc(-c2ccccc2)c1 |  | Active | inactive | inactive | 
26 | CCOC(=O)/C=C/n1nnnc1-c1cccc(Cl)c1 | inactive |  | inactive | inactive | 
27 | CCOC(=O)/C=C/n1nnnc1-c1cccc(F)c1 | inactive |  | inactive | inactive | 
28 | CCOC(=O)/C=C\n1nnnc1-c1cccc(Cl)c1 | inactive | Active | inactive | inactive | 
29 | CCOC(=O)/C=C/n1ncnn1 | inactive | inactive | inactive | inactive | 
30 | Brc1cccc(-c2nnn[nH]2)c1 | inactive | inactive | inactive | inactive | 
31 | CCOC(=O)/C=C\n1nnc(-c2cccc(Br)c2)n1 | Active | Active |  | inactive | 
32 | Clc1ccc(-c2nnn[nH]2)cc1 | inactive | inactive | inactive | inactive | 
33 | CCOC(=O)/C=C/n1nnnc1-c1ccccc1 | inactive | inactive | inactive | inactive | 
34 | CCOC(=O)/C=C/n1nnc(-c2cccc(I)c2)n1 |  | Active | inactive | inactive | 
35 | CCOC(=O)/C=C/n1nnnc1-c1ccc(Cl)cc1 | inactive | inactive | inactive | inactive | 
36 | CCOC(=O)/C=C/n1nnc(-c2cccc(Cl)c2)n1 |  | Active | inactive | inactive | Activity [8]: 94%; EC50 ([7]; Human immunodeficiency virus 1, NL4-3, HEK-293T): 0.6 µg/mL (≈ 2.15 µM); Activity [9]: Toxic; Activity [10]: Toxic
37 | CCOC(=O)/C=C\n1nnnc1-c1ccc(Cl)cc1 | inactive | Active | inactive | inactive | 
38 | CCOC(=O)/C=C/n1nnnc1-c1cccc(Br)c1 | inactive |  | inactive | inactive | 
39 | CCOC(=O)/C=C/n1nnc(-c2ccc(Cl)cc2)n1 | inactive | Active | inactive | inactive | 
40 | CCOC(=O)/C=C/n1nnnc1-c1cccc(I)c1 | inactive |  | inactive | inactive | 
41 | CCOC(=O)/C=C\n1nnc(-c2ccc(Cl)cc2)n1 |  | Active | inactive | inactive | 
42 | CCOC(=O)/C=C/n1ccc(-c2ccccc2)n1 | inactive | inactive | inactive | inactive | 
43 | CCOC(=O)C=Cn1ccnc1-c1ccccc1 | inactive | inactive | inactive | inactive | 
44 | CCOC(=O)/C=C/n1nnc(-c2cccc(Br)c2)n1 |  | Active | inactive | inactive | 
45 | CCOC(=O)/C=C\n1cnc(-c2ccccc2N)n1 |  | Active | inactive | inactive | 
46 | CCOC(=O)/C=C\n1nnnc1-c1cccc(Br)c1 | inactive | inactive | inactive | inactive | 
